Results as given in ChEMBL document CHEMBL4346667 (Eur J Med Chem, 2019).

How the values were obtained:
[1] = tested on: MCF7; test: Induction of apoptosis in human MCF7 cells assessed as early apoptotic cells at 1 uM after 6 hrs by Annexin V-FITC/propidium iodide staining-based flow cytometric analysis (reference value: 2%); type: functional
Method in brief: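 Log-phase cells seeded in 6-well plates and treated after adhesion; incubated in cycles of 6 h on/6 h off up to 48 h. Collected after PBS washes and trypsin, resuspended in Ca2+-enriched binding buffer. Stained with annexin V (1 µg/mL) plus PI (0.5 µg/mL) 15 min in the dark at room temperature. 10,000 events, FL1 vs FL2. At least three repeats.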

[2] = tested on: MCF7; test: Induction of apoptosis in human MCF7 cells assessed as viable cells at 25 uM after 48 hrs by Annexin V-FITC/propidium iodide staining-based flow cytometric analysis (reference value: 87.9%); type: functional; details: MCF7, 48 h, read-out: Activity

## COc1cc([C@@H]2c3cc4c(cc3[C@@H](O[C@@H]3O[C@@H]5CO[C@@H](C)O[C@H]5[C@H](O)[C@H]3O)[C@H]3COC(=O)[C@H]23)OCO4)cc(OC)c1O [ETOPOSIDE]
[1]
  Activity: 1.6%
[2]
  viability at 25 µM: 25.7%
